Reference: ChEMBL document CHEMBL4823328, “Structure-Guided Design of d-Galactal Derivatives with High Affinity and Selectivity for the Galectin-8 N-Terminal Domain” (ACS Med Chem Lett, 2021)
Calls of active or inactive are those of the source. The calls are words filed in the database; no cut-off is given here.

Assays:
MDA-MB-231 = test: Cytotoxicity against human MDA-MB-231 cells assessed as cell viability at 1 to 100 uM measured after 24 hrs by MTS assay; type: functional, cell-based; conditions: dose 1-100 µM
Method in brief: (§1)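 MTS viability assay on human PBMCs and on the K562 and MDA-MB-231 cancer lines. The cancer lines were exposed to 1–100 μM compound, and PBMCs to concentrations up to 100 μM. Read-out was the MTS tetrazolium reduction signal.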

Homo sapiens [1] = species: Homo sapiens; test: Selectivity for human galectin-8N over human galectin-2
[2] = Cytotoxicity against human PBMC cells assessed as cell viability upto 100 uM measured after 24 hrs by MTS assay; type: cell-based; method in brief: as §1
Homo sapiens [3] = species: Homo sapiens; test: Selectivity for human galectin-8N over human galectin-4 C terminal domain
[4] = target: T1, Galectin-8 (Homo sapiens) (UniProt O00214); test: Antagonist activity at galactin-8 in human MDA-MB-231 cells assessed as reduction in IL-6 secretion at 100 uM measured after 24 hrs by flow cytometry relative to control; type: cell-based; parameters: scale not given: the % may be the effect or the level left
T1 sequence (whole entry): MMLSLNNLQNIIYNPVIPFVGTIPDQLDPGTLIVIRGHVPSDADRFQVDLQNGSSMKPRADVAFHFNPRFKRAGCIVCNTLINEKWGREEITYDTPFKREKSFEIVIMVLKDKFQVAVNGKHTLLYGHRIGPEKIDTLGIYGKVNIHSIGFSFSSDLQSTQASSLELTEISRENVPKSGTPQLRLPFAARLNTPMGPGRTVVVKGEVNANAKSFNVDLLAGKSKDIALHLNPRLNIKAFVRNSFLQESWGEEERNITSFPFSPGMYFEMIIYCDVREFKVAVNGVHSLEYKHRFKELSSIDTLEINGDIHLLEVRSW
Method in brief: (§2)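 MDA-MB-231 cells, which express galectin-8 endogenously, were incubated with the compounds at 10 or 100 μM. Secreted IL-6 and IL-8 were quantified in pg/mL and compared with untreated cells. Values are means ± SEM from three independent experiments, with significance tested against untreated controls. Cell viability at the same concentrations was checked separately by MTS assay.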

Galectin-9 [5] = target: T2, Galectin-9 (Homo sapiens, UniProt O00182); test: Binding affinity to human galectin-9 C terminal domain assessed as dissociation constant measured up to 1500 uM by competitive fluorescence polarization assay; conditions: dose microM <=1500
Galectin-7 [6] = target: T3, Galectin-7 (Homo sapiens, UniProt P47929); test: Binding affinity to human galectin-7 assessed as dissociation constant measured up to 1500 uM by competitive fluorescence polarization assay; conditions: dose microM <=1500
K562 = test: Cytotoxicity against human K562 cells assessed as cell viability at 1 to 100 uM measured after 24 hrs by MTS assay; type: functional, cell-based; conditions: dose 1-100 µM; method in brief: as §1
Homo sapiens [7] = species: Homo sapiens; test: Selectivity for human galectin-8N over human galectin-8 C terminal domain
[8] = target: T1, Galectin-8 (Homo sapiens); test: Antagonist activity at galactin-8 in human MDA-MB-231 cells assessed as reduction in IL-8 secretion at 100 uM measured after 24 hrs by flow cytometry relative to control; type: cell-based; parameters: scale not given: the % may be the effect or the level left; method in brief: as §2
Homo sapiens [9] = species: Homo sapiens; test: Selectivity for human galectin-8N over human galectin-9 C terminal domain
Homo sapiens [10] = species: Homo sapiens; test: Selectivity for human galectin-8N over human galectin-9 N terminal domain
Homo sapiens [11] = species: Homo sapiens; test: Selectivity for human galectin-8N over human galectin-4 N terminal domain
[12] = target: T1, Galectin-8 (Homo sapiens); test: Antagonist activity at galactin-8 in human MDA-MB-231 cells assessed as reduction in IL-6 secretion at 10 uM measured after 24 hrs by flow cytometry relative to control; type: cell-based; parameters: scale not given: the % may be the effect or the level left; method in brief: as §2
Galectin-2 = target: T4, Galectin-2 (Homo sapiens, UniProt P05162); test: Binding affinity to human galectin-2 assessed as dissociation constant by competitive fluorescence polarization assay
T4 sequence (P05162 whole entry): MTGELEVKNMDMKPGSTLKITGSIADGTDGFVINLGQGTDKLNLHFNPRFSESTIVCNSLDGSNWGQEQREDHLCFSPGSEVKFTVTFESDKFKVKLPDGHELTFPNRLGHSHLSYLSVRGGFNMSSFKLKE

Galectin-7 [13] = target: T3, Galectin-7; test: Binding affinity to human galectin-7 assessed as dissociation constant by competitive fluorescence polarization assay
[14] = target: Galectin-1 (Homo sapiens) (UniProt P09382); test: Binding affinity to human galectin-1 assessed as dissociation constant measured up to 1500 uM by competitive fluorescence polarization assay; conditions: dose microM <=1500
Homo sapiens [15] = species: Homo sapiens; test: Selectivity for human galectin-8N over human galectin-1
Galectin-9 [16] = target: T2, Galectin-9; test: Binding affinity to human galectin-9 N terminal domain assessed as dissociation constant measured up to 1500 uM by competitive fluorescence polarization assay; conditions: dose microM <=1500
Homo sapiens [17] = species: Homo sapiens; test: Selectivity for human galectin-8N over human galectin-3
[18] = target: T5, Galectin-4 (Homo sapiens) (UniProt P56470); test: Binding affinity to human galectin-4 N terminal domain assessed as dissociation constant measured up to 1500 uM by competitive fluorescence polarization assay; conditions: dose microM <=1500
T5 sequence (whole entry): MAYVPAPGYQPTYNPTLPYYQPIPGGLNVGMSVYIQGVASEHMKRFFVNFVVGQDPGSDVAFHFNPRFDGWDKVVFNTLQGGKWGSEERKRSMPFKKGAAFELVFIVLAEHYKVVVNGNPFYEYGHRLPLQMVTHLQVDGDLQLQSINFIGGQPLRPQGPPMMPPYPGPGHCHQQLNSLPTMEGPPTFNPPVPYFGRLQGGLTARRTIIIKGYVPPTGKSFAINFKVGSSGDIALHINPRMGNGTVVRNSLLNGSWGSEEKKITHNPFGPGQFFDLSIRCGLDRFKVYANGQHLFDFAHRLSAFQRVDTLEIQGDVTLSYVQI

[19] = target: T6, Galectin-2 (Homo sapiens) (UniProt P05162); test: Binding affinity to human galectin-2 assessed as dissociation constant measured up to 1500 uM by competitive fluorescence polarization assay; conditions: dose microM <=1500
T6 sequence (whole entry): T4 sequence (P05162 whole entry)

[20] = target: T1, Galectin-8 (Homo sapiens); test: Binding affinity to human galectin-8 C terminal domain assessed as dissociation constant measured up to 1500 uM by competitive fluorescence polarization assay; conditions: dose microM <=1500
Galectin-8 = target: T7, Galectin-8 (Homo sapiens, UniProt O00214); test: Binding affinity to human galectin-8 C terminal domain assessed as dissociation constant by competitive fluorescence polarization assay
T7 sequence (O00214 whole entry): T1 sequence (whole entry)

Galectin-4 [21] = target: T8, Galectin-4 (Homo sapiens, UniProt P56470); test: Binding affinity to human galectin-4 C terminal domain assessed as dissociation constant by competitive fluorescence polarization assay
T8 sequence (P56470 whole entry): T5 sequence (whole entry)

Galectin-9 [22] = target: T2, Galectin-9; test: Binding affinity to human galectin-9 N terminal domain assessed as dissociation constant by competitive fluorescence polarization assay
Galectin-9 [23] = target: T2, Galectin-9; test: Binding affinity to human galectin-9 C terminal domain assessed as dissociation constant by competitive fluorescence polarization assay
Galectin-4 [24] = target: T8, Galectin-4; test: Binding affinity to human galectin-4 N terminal domain assessed as dissociation constant by competitive fluorescence polarization assay

T3 sequence (P47929 whole entry): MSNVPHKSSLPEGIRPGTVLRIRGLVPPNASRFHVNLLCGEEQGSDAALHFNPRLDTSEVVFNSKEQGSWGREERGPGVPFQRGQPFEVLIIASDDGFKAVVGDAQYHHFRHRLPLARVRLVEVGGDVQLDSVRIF
Sequence of Galectin-1 (Homo sapiens) (P09382 whole entry): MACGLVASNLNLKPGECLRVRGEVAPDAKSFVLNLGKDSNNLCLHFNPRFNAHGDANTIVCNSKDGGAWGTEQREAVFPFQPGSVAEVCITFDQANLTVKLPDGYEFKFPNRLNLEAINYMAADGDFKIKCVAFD
T2 sequence (O00182 whole entry, the tested form may be a part): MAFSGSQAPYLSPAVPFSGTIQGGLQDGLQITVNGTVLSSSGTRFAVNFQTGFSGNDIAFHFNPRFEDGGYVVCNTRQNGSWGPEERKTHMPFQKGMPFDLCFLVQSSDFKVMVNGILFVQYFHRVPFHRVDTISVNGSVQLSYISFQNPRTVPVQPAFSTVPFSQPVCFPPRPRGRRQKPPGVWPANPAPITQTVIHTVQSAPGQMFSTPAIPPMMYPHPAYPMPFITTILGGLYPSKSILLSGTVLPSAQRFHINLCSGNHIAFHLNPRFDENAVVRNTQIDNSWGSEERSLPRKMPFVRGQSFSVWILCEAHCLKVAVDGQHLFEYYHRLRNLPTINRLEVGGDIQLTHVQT

Row | Selectivity ratio (Homo sapiens [1]) | Selectivity ratio (Homo sapiens [3]) | Activity (Galectin-9 [5]) | Selectivity ratio (Homo sapiens [7]) | Selectivity ratio (Homo sapiens [9]) | Selectivity ratio (Homo sapiens [10]) | Selectivity ratio (Homo sapiens [11]) | Kd (Galectin-2) | Kd (Galectin-7 [13]) | Selectivity ratio (Homo sapiens [15]) | Activity (Galectin-9 [16]) | Selectivity ratio (Homo sapiens [17]) | Structure (SMILES) | also measured
1 | > 2 | > 2 | inactive | > 2 | > 2 | > 2 | > 2 | – | – | – | – | – | Cn1c(CO[C@@H]2C=CO[C@H](CO)[C@@H]2O)nc2ccc(C(=O)O)cc21 | Activity (MDA-MB-231): inactive; Activity [2]: Non-Toxic; Activity [4]: 65%; Activity (Galectin-7 [6]): inactive; Activity (K562): inactive; Activity [8]: 55%
2 | – | – | – | – | – | – | – | – | – | – | – | – | Cn1c(CO[C@@H]2[C@@H](O)[C@@H](Sc3ccc(Cl)c(Cl)c3)O[C@H](CO)[C@@H]2O)nc2ccc(C(=O)O)cc21 | Activity (MDA-MB-231): inactive; Activity [2]: Non-Toxic; Activity [4]: 65%; Activity (K562): inactive; Activity [8]: 55%; Activity [12]: 15%
3 | – | > 2 | inactive | > 2 | > 2 | > 2 | > 2 | Not Active | Not Active | > 2 | inactive | > 2 | COC(=O)c1ccc2nc(CO[C@@H]3C=CO[C@H](CO)[C@@H]3O)[nH]c2c1 | Activity [14]: inactive
4 | > 2 | > 2 | inactive | > 2 | > 2 | > 2 | > 2 | – | – | > 2 | – | > 2 | O=C(O)c1ccc2ccc(CO[C@@H]3C=CO[C@H](CO)[C@@H]3O)nc2c1 | Activity (Galectin-7 [6]): inactive; Activity [18]: inactive
5 | – | > 2 | inactive | > 2 | > 2 | > 2 | > 2 | Not Active | Not Active | 1.4 | inactive | 0.95 | Cn1c(CO[C@@H]2C=CO[C@H](CO)[C@@H]2O)nc2cc(C(=O)O)ccc21 | –
6 | > 2 | > 2 | inactive | > 2 | > 2 | > 2 | > 2 | – | Not Active | > 2 | – | > 2 | COC(=O)c1ccc2ccc(CO[C@@H]3C=CO[C@H](CO)[C@@H]3O)nc2c1 | Activity [14]: inactive; Activity [19]: inactive; Activity [20]: inactive
7 | – | > 2 | – | – | > 2 | > 2 | > 2 | Not Active | Not Active | > 2 | – | > 2 | OC[C@H]1Oc2cc(Cc3ccc(F)cc3)cc3c2[C@@H](OC3)[C@H]1O | Kd (Galectin-8): Not Active; Kd (Galectin-4 [21]; read-out: Kd): > 3 mM
8 | – | – | – | > 2 | – | – | – | Not Active | Not Active | 1.2 | – | 0.99 | CCOC(=O)c1ccc2c(c1)nc(CO[C@@H]1C=CO[C@H](CO)[C@@H]1O)n2C | Kd (Galectin-4 [21]): Not Active; Kd (Galectin-9 [22]): Not Active; Kd (Galectin-9 [23]): Not Active; Kd (Galectin-4 [24]): Not Active
9 | > 2 | > 2 | – | > 2 | > 2 | > 2 | > 2 | – | – | > 2 | inactive | > 2 | O=C(O)c1ccc2nc(CO[C@@H]3C=CO[C@H](CO)[C@@H]3O)[nH]c2c1 | Activity (MDA-MB-231): inactive; Kd (Galectin-8): Not Active; Activity [2]: Non-Toxic; Activity [14]: inactive; Activity (Galectin-7 [6]): inactive; Activity (K562): inactive
10 | – | > 2 | – | > 2 | > 2 | > 2 | 1.8 | Not Active | Not Active | 1.2 | inactive | > 2 | OC[C@H]1OC=C[C@@H](O)[C@H]1O | –
11 | – | > 2 | – | > 2 | – | > 2 | > 2 | Not Active | Not Active | > 2 | inactive | > 2 | COC(=O)c1ccc2nc(CO[C@@H]3C=CO[C@H](CO)[C@@H]3O)n(C)c2c1 | Kd (Galectin-9 [23]): Not Active
12 | – | – | – | – | – | – | – | – | Not Active | – | – | – | CO[C@@H]1O[C@H](CO)[C@H](O)[C@H](O)[C@H]1O | –
